These results are taken from ChEMBL document CHEMBL2177011, “Discovery, synthesis, and biological evaluation of orally active pyrrolidone derivatives as novel inhibitors of p53-MDM2 protein-protein interaction” (J Med Chem, 2012).

In data set [1] the target is Tumour suppressor protein p53/Mdm4 (Homo sapiens, UniProt O15151). As to the kind of experiment: (§1) Inhibition of p53-MDMX interaction after 1 hr by fluorescence polarization assay. In kind it is protein assay. On the technique in general: Polarisation of emitted light reports the rotation of a fluorescent probe.
Chain of Tumour suppressor protein p53/Mdm4 (Homo sapiens, UniProt O15151) (P04637 whole entry): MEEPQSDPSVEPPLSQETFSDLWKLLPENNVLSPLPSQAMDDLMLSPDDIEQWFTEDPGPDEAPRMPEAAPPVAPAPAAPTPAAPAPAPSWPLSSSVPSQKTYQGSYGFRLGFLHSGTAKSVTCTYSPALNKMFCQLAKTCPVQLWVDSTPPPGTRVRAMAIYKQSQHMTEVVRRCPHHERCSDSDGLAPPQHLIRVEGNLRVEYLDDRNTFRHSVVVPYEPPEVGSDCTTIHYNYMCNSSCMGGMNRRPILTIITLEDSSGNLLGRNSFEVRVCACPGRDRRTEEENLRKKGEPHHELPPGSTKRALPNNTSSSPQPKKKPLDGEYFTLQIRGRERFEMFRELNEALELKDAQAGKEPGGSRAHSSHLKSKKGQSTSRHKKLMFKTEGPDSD
Chain of Tumour suppressor protein p53/Mdm4 (Homo sapiens, UniProt O15151) (O15151 whole entry): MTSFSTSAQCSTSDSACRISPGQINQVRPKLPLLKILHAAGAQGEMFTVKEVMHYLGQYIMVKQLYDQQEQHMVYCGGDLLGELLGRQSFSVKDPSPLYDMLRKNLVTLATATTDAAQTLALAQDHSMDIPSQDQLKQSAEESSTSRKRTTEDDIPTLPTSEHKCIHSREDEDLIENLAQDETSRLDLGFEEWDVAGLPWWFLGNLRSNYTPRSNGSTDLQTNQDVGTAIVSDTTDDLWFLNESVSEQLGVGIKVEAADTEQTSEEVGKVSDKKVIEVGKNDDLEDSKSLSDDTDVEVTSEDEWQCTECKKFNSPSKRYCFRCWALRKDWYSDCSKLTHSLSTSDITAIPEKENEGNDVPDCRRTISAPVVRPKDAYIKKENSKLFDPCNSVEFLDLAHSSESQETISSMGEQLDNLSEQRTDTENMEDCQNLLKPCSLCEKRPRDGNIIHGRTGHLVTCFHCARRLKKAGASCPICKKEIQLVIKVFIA
For data set [2], the system named is SAOS-2. The experiment in a line: Antiproliferative activity against p53 deficient human Saos2 cells after 72 hrs by MTT assay. The format is functional, cell-based. The conditions noted are these: SAOS-2, 72 h. In a few lines:
(§2)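 Cells seeded at 5−6 × 10⁴ per well and cultured 24 h, then exposed in triplicate wells to a range of compound concentrations for 72 h, with 0.1% DMSO as control. MTT (5 mg/mL solution) was added for 4 h at 37 °C, formazan dissolved in DMSO, absorbance read at 570 nm. Drug-free wells served as blanks; IC50 calculated.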
In general terms: Tetrazolium assays rely on reduction of a dye to a coloured formazan, in cell work by metabolically active cells.

Data set [3] concerns A549. As to the kind of experiment: Antiproliferative activity against human A549 cells expressing wild type p53 after 72 hrs by MTT assay. The conditions noted are these: Homo sapiens, A549, 72 h; read-out: IC50. The format is functional, cell-based. In short, it runs like this:
as §2

Data set [4] deals with NCI-H1299. As to the kind of experiment: Antiproliferative activity against p53 deficient human NCI-H1299 cells after 72 hrs by MTT assay. To be noted: NCI-H1299, 72 h. In kind it is functional, cell-based. In a few lines:
as §2

The target in data set [5] is Tumour suppressor p53/oncoprotein Mdm2 (Homo sapiens, UniProt Q00987). As to the kind of experiment: Inhibition of p53-MDM2 interaction after 1 hr by fluorescence polarization assay. The format is protein assay.
Chain of Tumour suppressor p53/oncoprotein Mdm2 (P04637 whole entry): as the sequence (P04637 whole entry) above
Chain of Tumour suppressor p53/oncoprotein Mdm2 (Q00987 whole entry): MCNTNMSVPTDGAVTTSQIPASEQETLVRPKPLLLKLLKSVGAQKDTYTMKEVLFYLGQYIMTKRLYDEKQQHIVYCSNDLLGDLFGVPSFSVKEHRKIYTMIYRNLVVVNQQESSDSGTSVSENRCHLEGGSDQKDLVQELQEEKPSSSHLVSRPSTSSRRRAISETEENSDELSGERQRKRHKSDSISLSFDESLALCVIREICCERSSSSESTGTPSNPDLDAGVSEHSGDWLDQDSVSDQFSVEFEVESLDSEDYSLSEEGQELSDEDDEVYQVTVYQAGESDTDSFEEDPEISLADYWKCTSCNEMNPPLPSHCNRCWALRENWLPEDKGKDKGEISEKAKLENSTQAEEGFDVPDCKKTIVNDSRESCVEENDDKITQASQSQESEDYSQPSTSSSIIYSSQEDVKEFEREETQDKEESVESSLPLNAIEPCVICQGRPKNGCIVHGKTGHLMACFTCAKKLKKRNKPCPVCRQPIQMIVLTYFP
Data set [6] concerns U2OS. As to the kind of experiment: Antiproliferative activity against human U2OS cells expressing wild type p53 after 72 hrs by MTT assay. To be noted: Homo sapiens, U2OS, 72 h; read-out: IC50. In kind it is functional, cell-based. In a few lines:
as §2

Data set [7] has as its system A549. The experiment in a line: Induction of apoptosis in human A549 cells expressing wild type p53 at 5 uM after 48 hrs using annexin V-FITC staining by flow cytometry assay. The format is functional. In short, it runs like this:
(§3)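 A549 cells (5 × 10⁵ cells/mL) were seeded in six-well plates and treated at 5−20 μM for 48 h. Cells were harvested by trypsinization, washed twice in cold PBS and resuspended in binding buffer. They were stained with annexin V-FITC for 15 min at room temperature, then with PI for 15 min in the dark, and analyzed by flow cytometry; n = 3.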
For orientation: In flow cytometry, cells or beads pass a laser one at a time.

The test system of data set [8] is A549. As to the kind of experiment: Induction of apoptosis in human A549 cells expressing wild type p53 after 48 hrs using annexin V-FITC staining by flow cytometry assay. The format is functional, cell-based. In a few lines:
as §3

Data set [9] deals with A549. As to the kind of experiment: Induction of apoptosis in human A549 cells expressing wild type p53 at 10 uM after 48 hrs using annexin V-FITC staining by flow cytometry assay. In kind it is functional. In a few lines: as §3
In data set [10] the test system is A549. As to the kind of experiment: Induction of apoptosis in human A549 cells expressing wild type p53 at 20 uM after 48 hrs using annexin V-FITC staining by flow cytometry assay. The format is functional. In a few lines:
as §3

In data set [11] the test system is Mus musculus. As to the kind of experiment: Toxicity in nude BALB/C mouse assessed as mortality at 200 mg/kg, po qd for 14 days. In kind it is organism-based. The arrangement: dose 200 mg/kg, route oral. To be noted: in vivo, 336 h. In a few lines: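 Male BALB/C nude mice (18−20 g) carried subcutaneous A549 implants in the right axilla. Dosing began once tumors reached 100−300 mm³, 13 days after implantation. Animals were randomized into groups of 6 per treatment and 10 controls, then given 200 mg/kg by gavage once daily for 14 consecutive days. Body weight was recorded every 4 days. Mice were sacrificed on day 29 or 33.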

The test system of data set [12] is A549. The experiment in a line: Antitumor activity against human A549 cells expressing wild type p53 xenografted in nude BALB/C mouse assessed as inhibition of tumor growth at 200 mg/kg, po qd for 14 days. In kind it is functional. The conditions noted are these: A549, 336 h, read-out: TGI. In short, it runs like this: (§4)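 Male BALB/C nude mice (18−20 g) had A549 cells implanted subcutaneously in the right axilla. Dosing started on day 13, when tumors reached 100−300 mm³. Mice were randomized (6 per treatment group, 10 controls) and dosed by gavage once daily for 14 days. Caliper tumor volume (TV = 1/2 × a × b²) was taken every 4 days; relative tumor volume was used. Mice were sacrificed on day 29 or 33.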

In data set [13] the target is Tumour suppressor protein p53/Mdm4 (Homo sapiens, UniProt P04637+O15151). The data set is described as §1. In kind it is protein assay.
Chain of Tumour suppressor protein p53/Mdm4 (Homo sapiens, UniProt P04637+O15151) (P04637 whole entry): as the sequence (P04637 whole entry) above
Chain of Tumour suppressor protein p53/Mdm4 (Homo sapiens, UniProt P04637+O15151) (O15151 whole entry): as the sequence (O15151 whole entry) above
The test system of data set [14] is A549. The experiment in a line: Antitumor activity against human A549 cells expressing wild type p53 xenografted in nude BALB/C mouse assessed as inhibition of tumor growth at 300 mg/kg, po qd for 14 days. The format is functional. To be noted: A549, 336 h, read-out: TGI. In a few lines: as §4
In data set [15] the test system is Mus musculus. As to the kind of experiment: Toxicity in human A549 cells expressing wild type p53 xenografted nude BALB/C mouse assessed as reduction of body weight at 300 mg/kg, po qd for 14 days. In kind it is organism-based. Further details: dose 300 mg/kg, route oral; call rule not given here. To be noted: in vivo, 336 h. In a few lines:
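Subcutaneous A549 xenografts (right axilla) in male BALB/C nude mice (18−20 g). From day 13 (tumors 100−300 mm³), the compound was given by gavage once daily for 14 days (6 animals per group; vehicle control group). Body weight was recorded every 4 days during treatment.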

The structures appear in SMILES notation.

The Ki is a dissociation constant, usually derived from enzyme kinetics or from competition with a known ligand. A higher Ki goes with weaker binding. As a reminder, the IC50 is the concentration that gives 50% inhibition. As for `O=C(C1=C(OC2CCCCC2)C(=O)N(CCCn2ccnc2)C1c1ccc(Br)cc1)c1ccccc1` (centres undefined), the Ki in data set [1] is 17.9 µM; in data set [5], 490 nM. Further, the IC50 in data set [2] is 29.7 µM; in data set [3], 31.2 µM; in [4], 19.9 µM; in data set [6], 22.4 µM.
For `COc1ccc(C2=N[C@@H](c3ccc(Cl)cc3)[C@@H](c3ccc(Cl)cc3)N2C(=O)N2CCNC(=O)C2)c(OC(C)C)c1` [NUTLIN-3], the IC50 was 31.6 µM in [2] and 14.3 µM in [6]. In addition, the Activity is 0.9% in data set [7], “Dose-dependent effect” in [8], 6.46% in data set [9] and 15.49% in data set [10].
As to `CCOC1=C(C(=O)c2ccccc2)C(c2ccc(Br)cc2)N(CCCn2ccnc2)C1=O` (centres undefined), the Ki in [1] amounted to 38.9 µM; in data set [5], 690 nM. Besides, the IC50 was found to be 31.7 µM in data set [2], 35.2 µM in data set [3], 28.9 µM in data set [4] and 21.9 µM in data set [6].
Consider `COCCOC1=C(C(=O)c2ccccc2)C(c2ccc(Br)cc2)N(CCCn2ccnc2)C1=O` (centres undefined), for which the Ki turned out to be 2.11 µM in data set [1] and 1340 nM in [5].
`CC(C)OC1=C(C(=O)c2ccccc2)C(c2ccc(Br)cc2)N(CCCn2ccnc2)C1=O` (centres undefined): the Activity result in data set [11] is given as “Non-toxic”. The IC50 in data set [2] turned out to be 23 µM; in data set [3] it was 8.72 µM; in data set [4], 18.9 µM; in data set [6], 24.8 µM. In addition, in [12], the inhibition in vivo at 200 mg/kg was found to be 40%.
Consider `C[C@@H](NC1=C(C(=O)c2ccccc2)[C@@H](c2ccc(Br)cc2)N(CCCn2ccnc2)C1=O)c1ccccc1`, for which the Activity entry in [11] is “Non-toxic”; in [7], 0.63%; in data set [15], “Non-toxic”; in [8], “Dose-dependent effect”; in [9], 4.02%; in [10], 17.85%. The Ki entry in data set [13] is “Not Active”. Besides, the IC50 in data set [2] amounted to 27.4 µM; in [3], 1.97 µM; in data set [4], 14.4 µM; in [6] it was 28.1 µM. Moreover, in data set [14], the inhibition in vivo at 300 mg/kg was 52.5%. Further, in [12], the inhibition in vivo at 200 mg/kg came out at 40%.
